{"source": "ChEMBL document CHEMBL4251659", "about": "“Anti-Influenza Triterpene Saponins from the Bark of Burkea africana” (J Nat Prod, 2018)", "key": {"Influenza A virus H3N2": {"test_system": "Influenza A virus H3N2", "assay": "Antiviral activity against Influenza A virus H3N2 A/Hong Kong/68 infected in MDCK cells assessed as inhibition of virus-induced cytopathic effect after 48 hrs", "format": "functional, organism-based", "how_it_was_run": "(§1)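 Run on 2-day-old confluent MDCK monolayers. Test concentrations reached a maximum of 100 μM for pure compounds and 100 μg/mL for extracts or fractions. Virus input gave complete CPE at 48 h post-infection, when inhibition was scored. Each concentration was tested twice. IC50 (50% inhibition of virus-induced CPE) is the mean of at least three experiments.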"}, "Influenza A virus": {"test_system": "Influenza A virus", "assay": "Antiviral activity against Influenza A virus H1N1 A/Jena/8178/09 infected in MDCK cells assessed as inhibition of virus-induced cytopathic effect after 48 hrs", "format": "functional, organism-based", "how_it_was_run": "as §1"}, "[1]": {"assay": "Selectivity index, ratio of CC50 for MDCK cells to IC50 for Influenza A virus H3N2 A/Hong Kong/68 infected in MDCK cells", "format": "toxicity, cell-based", "conditions": "dog, read-out: Ratio CC50/IC50; call rule not given here", "how_it_was_run": "(§2)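 SI was calculated as CC50/IC50. CC50 was measured on 2-day-old confluent MDCK monolayers 72 h after sample addition, at a maximum of 100 μM for compounds or 100 μg/mL for extracts or fractions, with each concentration tested twice. IC50 came from the 48 h CPE inhibition assay. Both are means of at least three experiments.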"}, "[2]": {"assay": "Selectivity index, ratio of CC50 for MDCK cells to IC50 for Influenza A virus H1N1 A/Jena/8178/09 infected in MDCK cells", "format": "toxicity, cell-based", "conditions": "dog, read-out: Ratio CC50/IC50", "how_it_was_run": "as §2"}}, "data": [{"smiles": "C=C(C)[C@@H]1CC[C@]2(C(=O)O)CC[C@]3(C)[C@H](CC[C@@H]4[C@@]5(C)C[C@@H](O)[C@H](O[C@@H]6O[C@H](CO)[C@@H](O)[C@H](O)[C@H]6O[C@@H]6OC[C@@H](O)[C@H](O)[C@H]6O)C(C)(C)[C@@H]5CC[C@]43C)[C@@H]12", "values": [{"measurement": "IC50", "setting": "Influenza A virus H3N2", "result": "Not Active"}]}, {"smiles": "C[C@H]1O[C@@H](O[C@H]2[C@H](O)[C@@H](O[C@@H]3OC[C@@H](O)[C@H](O)[C@H]3O)[C@H](O[C@H]3[C@H](O)C[C@]4(C)[C@H]5CC=C6[C@@H]7CC(C)(C)CC[C@]7(C(=O)O)CC[C@@]6(C)[C@]5(C)CC[C@H]4C3(C)C)O[C@@H]2CO)[C@@H](O)[C@@H](O)[C@@H]1O", "values": [{"measurement": "IC50", "setting": "Influenza A virus", "result": "Not Active"}]}, {"smiles": "CC1(C)C[C@H]2C3=CC[C@@H]4[C@@]5(C)CC[C@H](O)C(C)(C)[C@@H]5CC[C@@]4(C)[C@]3(C)CC[C@@]2(C(=O)O)C[C@H]1OC(=O)/C=C/c1ccccc1", "values": [{"measurement": "selectivity ratio", "setting": "[1]", "result": "> 11"}, {"measurement": "selectivity ratio", "setting": "[2]", "result": "> 15"}]}, {"smiles": "C=C(C)[C@@H]1CC[C@]2(C(=O)O)CC[C@]3(CO)[C@H](CC[C@@H]4[C@@]5(C)C[C@@H](O)[C@H](O[C@@H]6O[C@H](CO)[C@@H](O)[C@H](O)[C@H]6O[C@@H]6O[C@H](CO)[C@@H](O)[C@H](O)[C@H]6O)C(C)(C)[C@@H]5CC[C@]43C)[C@@H]12", "values": [{"measurement": "IC50", "setting": "Influenza A virus H3N2", "result": "Not Active"}]}, {"smiles": "C=C(C)[C@@H]1CC[C@]2(C(=O)O)CC[C@]3(CO)[C@H](CC[C@@H]4[C@@]5(C)C[C@@H](O)[C@H](O)C(C)(C)[C@@H]5CC[C@]43C)[C@@H]12", "values": [{"measurement": "IC50", "setting": "Influenza A virus H3N2", "result": "Not Active"}]}, {"smiles": "C=C(C)[C@@H]1CC[C@]2(C(=O)O)CC[C@]3(CO)[C@H](CC[C@@H]4[C@@]5(C)C[C@@H](O)[C@H](O[C@@H]6O[C@H](CO)[C@@H](O)[C@H](O)[C@H]6O[C@@H]6OC[C@@H](O)[C@H](O)[C@H]6O)C(C)(C)[C@@H]5CC[C@]43C)[C@@H]12", "values": [{"measurement": "IC50", "setting": "Influenza A virus H3N2", "result": "Not Active"}, {"measurement": "IC50", "setting": "Influenza A virus", "result": "Not Active"}]}, {"smiles": "CC1(C)C[C@H]2C3=CC[C@@H]4[C@@]5(C)C[C@@H](O)[C@H](O)C(C)(C)[C@@H]5CC[C@@]4(C)[C@]3(C)CC[C@@]2(C(=O)O)C[C@H]1OC(=O)/C=C/c1ccccc1", "values": [{"measurement": "selectivity ratio", "setting": "[1]", "result": "> 9"}, {"measurement": "selectivity ratio", "setting": "[2]", "result": "> 14"}]}, {"smiles": "C=C(C)[C@@H]1CC[C@]2(C(=O)O)CC[C@]3(C)[C@H](CC[C@@H]4[C@@]5(C)C[C@@H](O)[C@H](O)C(C)(C)[C@@H]5CC[C@]43C)[C@@H]12", "note": "[ALPHITOLIC ACID]", "values": [{"measurement": "IC50", "setting": "Influenza A virus H3N2", "result": "Not Active"}, {"measurement": "IC50", "setting": "Influenza A virus", "result": "Not Active"}]}, {"smiles": "CC1(C)CC[C@]2(C(=O)O)CC[C@]3(C)C(=CC[C@@H]4[C@@]5(C)C[C@@H](O)[C@H](O)C(C)(C)[C@@H]5CC[C@]43C)[C@@H]2C1", "note": "[MASLINIC ACID]", "values": [{"measurement": "IC50", "setting": "Influenza A virus H3N2", "result": "Not Active"}, {"measurement": "IC50", "setting": "Influenza A virus", "result": "Not Active"}]}]}
